Key:
Format in all cases: functional
Vanilloid receptor [1] = target: T1, Vanilloid receptor (Rattus norvegicus, UniProt Q9ERZ8+Q9WUD2+O35433); test: In vitro effective concentration for [Ca2+] uptake into dorsal root ganglia neurones in culture
Vanilloid receptor [2] = target: T1, Vanilloid receptor; test: In vitro effective concentration for Ca++ uptake into dorsal root ganglia neurones in culture
Summary of the method: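 Uptake of 45Ca2+ tracer into cultured dorsal root ganglion neurones, evoked by the applied agonist analogues. Potency is expressed as EC50 in μM, reported ± an error term. Full assay details are held in an earlier paper of the series.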

Mus musculus = species on record: Mus musculus; test: Effective analgesic dose in mouse tail-flick latency assay
Cavia porcellus = species on record: Cavia porcellus; test: Effective concentration for guinea pig ileum contraction in an in vitro assay

Row | Compound | EC50 (Vanilloid receptor [1]) [µM] | EC50 (Vanilloid receptor [2]) [µM] | other results
1 | CCCCCCCCCC/N=C(\S)NCc1ccc(O)c(OC)c1 |  | 0.11 | 
2 | CCCCCCCC/N=C(\S)NCc1ccc(O)c(OC)c1 |  |  | ED50 (Mus musculus): 3.2 µmol/kg; EC50 (Vanilloid receptor [2]; read-out: EC50): 0.06 µM; EC50 (Cavia porcellus): 0.06 µM
3 | COc1cc(CNC(=O)CCCCCCCCCCC(=O)O)ccc1O |  | > 100 | 
4 | CCCCCCC/N=C(\S)NCc1ccc(O)c(OC)c1 |  | 0.29 | ED50 (Mus musculus): 15 µmol/kg; EC50 (Cavia porcellus): 0.1 µM
5 | COc1cc(CNC(=O)CCCCCCC(C)C)ccc1O [DIHYDROCAPSAICIN] | 0.19 |  | 
6 | COc1cc(C/N=C(\S)NC(c2ccccc2)c2ccccc2)ccc1O | 0.27 |  | 
7 | CCCCC/N=C(\S)NCc1ccc(O)c(OC)c1 | 1.96 |  | ED50 (Mus musculus): > 50 µmol/kg; EC50 (Cavia porcellus): 1.8 µM
8 | CCCCCCCCC(=O)NCc1ccc(O)c(OC)c1 [NONIVAMIDE] |  |  | EC50 (Vanilloid receptor [2]; read-out: EC50): 0.55 µM
9 | COc1cc(CNC(=O)CCCC/C=C/C(C)C)ccc1O [CAPSAICIN] |  |  | ED50 (Mus musculus): 15 µmol/kg
10 | CCCCCCCCC/N=C(\S)NCc1ccc(O)c(OC)c1 |  | 0.1 | 
11 | CCCCCC/N=C(\S)NCc1ccc(O)c(OC)c1 | 0.18 |  | ED50 (Mus musculus): 12.5 µmol/kg; EC50 (Cavia porcellus): 0.18 µM
12 | CCCCCCCCCCCCCCCCCC(=O)NCc1ccc(O)c(OC)c1 |  | > 100 | 
13 | COc1cc(C/N=C(\S)NC(c2ccccc2)(c2ccccc2)c2ccccc2)ccc1O |  | > 100 | 
14 | CCCCCCCCCCCCCCCCCC/N=C(\S)NCc1ccc(O)c(OC)c1 |  | 8.1 | 
15 | CCCC/N=C(\S)NCc1ccc(O)c(OC)c1 | 9.48 |  | ED50 (Mus musculus): > 50 µmol/kg; EC50 (Cavia porcellus): 3.4 µM
16 | COCCOCCOCC(=O)NCCCCCCCCCCC(=O)NCc1ccc(O)c(OC)c1 |  | > 100 | 
17 | CCCCCCCC/C=C/CCCCCCCC(=O)NCc1ccc(O)c(OC)c1 |  | 0.36 | 
18 | COc1cc(C/N=C(\S)NC2[C@H]3C[C@@H]4C[C@@H](C[C@H]2C4)C3)ccc1O (stereo partly drawn) | 1.08 |  | 
19 | CCCCCCCCCCCC/N=C(\S)NCc1ccc(O)c(OC)c1 |  | 0.16 | 
20 | CCCCCCCC/C=C\CCCCCCCC(=O)NCc1ccc(O)c(OC)c1 [OLVANIL] |  | 0.17 | 
21 | CCCCCCCCCCCCCCCC/N=C(\S)NCc1ccc(O)c(OC)c1 |  | > 100 | 
22 | CCCCCCCC/C=C/CCCCCCC/N=C(\S)NCc1ccc(O)c(OC)c1 |  | > 100 | 

Now from value to molecule, other results behind:

Row | EC50 (Vanilloid receptor [1]) [µM] | EC50 (Vanilloid receptor [2]) [µM] | Compound | other results
23 | 79.8 |  | COc1cc(CNC(=O)CCCCCNC(=O)OC(C)(C)C)ccc1O | 
24 | 2.58 |  | COc1cc(CNC(=O)/C=C/c2cccc(Cl)c2)ccc1O | 
25 | 0.66 |  | COc1cc(CC(=O)NCCc2ccc(Cl)cc2)ccc1O | 
26 | 4.1 |  | COc1cc(CNC(=O)C#Cc2ccc(Cl)cc2)ccc1O | 
27 | 11.8 |  | COc1cc(CNC(=O)/C=C/c2ccccc2)ccc1O | 
28 |  | 4.58 | COc1cc(CNC(=O)/C=C/c2ccc([N+](=O)[O-])cc2)ccc1O | 
29 | 45.26 |  | COc1cc(CNC(=O)CCc2ccccc2)ccc1O | 
30 |  | > 100 | COc1cc(CNC(=O)CBr)ccc1O | 
31 | 0.62 |  | COc1cc(CNC(=O)/C=C/c2ccc(Cl)cc2Cl)ccc1O | 
32 | 0.24 |  | COc1cc(CNC(=O)/C=C/c2ccc(-c3ccccc3)cc2)ccc1O | 
33 | 26.5 |  | COc1cc(CNC(=O)/C=C/c2ccc(C#N)cc2)ccc1O | 
34 | > 100 |  | COCCOCCOCC(=O)NCc1ccc(O)c(OC)c1 | 
35 | 0.35 |  | COc1cc(CNC(=O)/C=C/c2ccc(I)cc2)ccc1O | 
36 | > 100 |  | COc1cc(CNC(=O)CCCCCN)ccc1O.O=C(O)C(F)(F)F | 
37 | 4.39 |  | COc1cc(CNC(=O)/C=C/c2ccc(N(C)C)cc2)ccc1O | 
38 | 1000 |  | COc1cc(CNC(=O)/C=C/c2ccc(NC=O)cc2)ccc1O | 
39 |  | > 100 | COc1cc(CNC(=O)CCl)ccc1O | 
40 | > 100 |  | COc1cc(CNC(=O)CCc2ccc(O)cc2)ccc1O | 
41 | 1.24 |  | COc1cc(CNC(=O)/C=C/c2ccc(Cl)cc2)ccc1O | 
42 | 3.09 |  | COc1cc(CNC(=O)CCc2ccc(Cl)cc2)ccc1O | 
43 | 21 |  | COc1cc(CNC(=O)CCc2ccc([N+](=O)[O-])cc2)ccc1O | 
44 |  | 4.2 | COc1cc(CNC(=O)CCc2ccc(N=[N+]=[N-])cc2)ccc1O | 
45 | 7.77 |  | COc1cc(CNC(=O)Cc2ccc(Cl)cc2)ccc1O | 
46 | 50.1 |  | COc1cc(CNC(=O)/C=C\c2ccc(Cl)cc2)ccc1O | 
47 | > 100 |  | COCCOCC(=O)NCc1ccc(O)c(OC)c1 | 
48 | > 100 |  | COc1cc(C/N=C(/N)S)ccc1O | 
